The values that follow come from ChEMBL document CHEMBL1154369, “Betulin-derived compounds as inhibitors of alphavirus replication” (J Nat Prod, 2009).

The subject of series [1] is Semliki Forest virus. The series is described as follows: Antiviral activity against SFV infected in BHK cells after 14 hrs by luciferase reporter gene assay. Format: functional, organism-based. In a few lines:
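SFV-Rluc reporter virus from infectious cDNA clone; BHK-21 cells infected at low multiplicity (0.001 PFU/cell) and incubated 14 h, spanning over 2 infectious cycles. Serial dilutions of each derivative tested. Luciferase read-out as surviving virus fraction. IC50 from a sigmoidal dose-response fit; means ± SD, n = 6. 3′-Amino-3′-deoxyadenosine (20 µM) served as screen positive control.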

Series [2] is described as follows: Cytotoxicity against human HuH7 cells assessed as cell viability at 50 uM after 24 hrs.
The nature of series [3]: Cytotoxicity against human HuH7 cells assessed as cell viability at 500 uM after 24 hrs. As to conditions: read-out: Activity. Format: cell-based, Huh-7. In a few lines:
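Huh-7 human hepatocellular carcinoma cells exposed 24 h to derivative at 500 µM in an extended cytotoxicity analysis. Viability measured as intracellular ATP content and reported as surviving fraction.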

For series [4], the system named is Semliki Forest virus. Briefly: Antiviral activity against SFV infected in BHK cells assessed as surviving virus fraction at 50 uM after 14 hrs by luciferase reporter gene assay. Format: functional. Also noted: scale not given here.

On to `C=C(C)[C@@H]1CC[C@]2(COC(C)=O)CC[C@]3(C)[C@H](CC[C@@H]4[C@@]5(C)CC[C@H](O)C(C)(C)[C@@H]5CC[C@]43C)[C@@H]12`, for which the IC50 with Semliki Forest virus [1] (read-out: IC50) is 12.1 µM; in the series on Semliki Forest virus [1] (read-out: pIC50 (converted)) it was 12 µM. Moreover, in series [2], the viability at 24 h, 50 µM came out at 87%. For the same compound, in series [3], the viability at 24 h, 500 µM is more than 80%. Also, the Activity in the series on Semliki Forest virus [4] is given as 3%.
The corresponding values for `CC(=O)OC[C@]12CC[C@]3(C(C)C)C1=C1[C@H](C[C@@H]4[C@@]5(C)CC[C@H](OC(C)=O)C(C)(C)[C@@H]5CC[C@@]4(C)[C@]1(C)CC2)n1c(=O)n(Cc2ccccc2)c(=O)n13` are 35.9 µM, 36.3 µM, 101%, more than 80% and 1%.
The corresponding values for `CCCCn1c(=O)n2n(c1=O)[C@]1(C(C)C)CC[C@]3(COC(C)=O)CC[C@]4(C)C(=C31)[C@@H]2C[C@@H]1[C@@]2(C)CC[C@H](OC(C)=O)C(C)(C)[C@@H]2CC[C@]14C` are 37.9 µM, 38 µM, 81%, more than 80% and 19%.
As for `CC(=O)OC[C@]12CCC(C(C)C)=C1[C@H]1CC[C@@H]3[C@@]4(C)CC[C@H](OC(C)=O)C(C)(C)[C@@H]4CC[C@@]3(C)[C@]1(C)CC2`, the IC50 was 43.2 µM with Semliki Forest virus [1] (read-out: IC50) and 42.7 µM in the series with Semliki Forest virus [1] (read-out: pIC50 (converted)). Moreover, the viability at 24 h, 50 µM in series [2] worked out at 87%. For the same compound, in series [3], the viability at 24 h, 500 µM is more than 80%. The Activity with Semliki Forest virus [4] is recorded as 15%.
The corresponding values for `C=C(C)[C@@H]1CC[C@]2(C(=O)O)CC[C@]3(C)[C@H](CC[C@@H]4[C@@]5(C)CCC(=O)C(C)(C)[C@@H]5CC[C@]43C)[C@@H]12` [BETUNOLIC ACID] are 13.3 µM, 13.2 µM, 89%, more than 80% and 13%.
The matching figures for `C=C(C)[C@@H]1CC[C@]2(COC3CCCCO3)CC[C@]3(C)[C@H](CC[C@@H]4[C@@]5(C)CC[C@H](OC(C)=O)C(C)(C)[C@@H]5CC[C@]43C)[C@@H]12` (stereo not given in full): 24.7 µM, 24.5 µM, 91%, more than 80% and 10%.
Consider `CC(=O)OC[C@]12CC[C@]3(C(C)C)O[C@]13[C@H]1CC[C@@H]3[C@@]4(C)CC[C@H](OC(C)=O)C(C)(C)[C@@H]4CC[C@@]3(C)[C@]1(C)CC2`, for which the IC50 with Semliki Forest virus [1] (read-out: IC50) was 13.3 µM; in the series with Semliki Forest virus [1] (read-out: pIC50 (converted)), 11.5 µM. Also, the viability at 24 h, 50 µM in series [2] is 92%. Moreover, the viability at 24 h, 500 µM in series [3] is more than 80%. In addition, in the series with Semliki Forest virus [4], the Activity is recorded as 16%.
The corresponding values for `CC(=O)OC[C@]12CC[C@]3(C(C)C)C1=C1[C@H](C[C@@H]4[C@@]5(C)CC[C@H](OC(C)=O)C(C)(C)[C@@H]5CC[C@@]4(C)[C@]1(C)CC2)n1c(=O)n(-c2cccc(Cl)c2)c(=O)n13` are 22.1 µM, 22.4 µM, 95%, more than 80% and 1%.
The matching figures for `CC(C)[C@@H]1CC[C@]2(C(=O)O)CC[C@]3(C)[C@H](CC[C@@H]4[C@@]5(C)CCC(=O)C(C)(C)[C@@H]5CC[C@]43C)[C@@H]12` [DIHYDROBETULONIC ACID]: 30.6 µM, 30.2 µM, 102%, more than 80% and 14%.
`C=C(C)[C@@H]1CC[C@]2(C=O)CC[C@]3(C)[C@H](CC[C@@H]4[C@@]5(C)CCC(=O)C(C)(C)[C@@H]5CC[C@]43C)[C@@H]12` [BETULONAL]: the IC50 is 38.3 µM in the series on Semliki Forest virus [1] (read-out: IC50) and 38 µM in the series with Semliki Forest virus [1] (read-out: pIC50 (converted)). Also, in series [2], the viability at 24 h, 50 µM amounted to 90%. The viability at 24 h, 500 µM in series [3] came out at 52%. Also, the Activity with Semliki Forest virus [4] was found to be 8%.
Turning to `C=C(C)[C@@H]1CC[C@]2(COC(C)=O)CC[C@]3(C)[C@H](CC[C@@H]4[C@@]5(C)CCC(=O)C(C)(C)[C@@H]5CC[C@]43C)[C@@H]12`, the IC50 is 48.5 µM in the series with Semliki Forest virus [1] (read-out: IC50) and 47.9 µM in the series with Semliki Forest virus [1] (read-out: pIC50 (converted)). For the same compound, the viability at 24 h, 50 µM in series [2] turned out to be 83%. The viability at 24 h, 500 µM in series [3] was more than 80%. Further, the Activity with Semliki Forest virus [4] was determined as 11%.
The corresponding values for `CC(=O)OC[C@]12CC[C@]3(C(C)C)C1=C1[C@H](C[C@@H]4[C@@]5(C)CC[C@H](OC(C)=O)C(C)(C)[C@@H]5CC[C@@]4(C)[C@]1(C)CC2)n1c(=O)n(-c2cccc([N+](=O)[O-])c2)c(=O)n13` are 22.9 µM, 22.9 µM, 108%, more than 80% and 3%.
The matching figures for `C=C(C)[C@@H]1CC[C@]2(CO)CC[C@]3(C)[C@H](CC[C@@H]4[C@@]5(C)CC[C@H](O)C(C)(C)[C@@H]5CC[C@]43C)[C@@H]12` [BETULIN]: 45.5 µM, 45.7 µM, 83%, more than 80% and 7%.
For the compound `C=C(C)[C@@H]1CC[C@]2(CO)CC[C@]3(C)[C@H](CC[C@@H]4[C@@]5(C)CC[C@H](OC(C)=O)C(C)(C)[C@@H]5CC[C@]43C)[C@@H]12`, the IC50 with Semliki Forest virus [1] (read-out: IC50) was 24.2 µM; in the series with Semliki Forest virus [1] (read-out: pIC50 (converted)), 24 µM. The viability at 24 h, 50 µM in series [2] turned out to be 86%. Besides, the viability at 24 h, 500 µM in series [3] is more than 80%. Also, the Activity in the series on Semliki Forest virus [4] was 3%.
